Experimental data taken from PMC6882486 (Journal of Enzyme Inhibition and Medicinal Chemistry, 2019).

How the values were obtained:
HCT116 = assay: MTT anti-tumour cell proliferation in vitro, HCT116; format: cell-based; conditions: Homo sapiens, HCT-116, 36 h, read-out: Cells IC50 (μM) HCT116
Method in brief: (§1)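 Cells grown in RPMI1640 with 10% foetal bovine serum at 37 °C, 5% CO2. Seeded at 5000/well in triplicate and allowed 6 h to adhere. Treated with a concentration series of test compound for 36 h. Reference CDK inhibitor at the same concentrations served as positive control, and DMSO as negative control. Stained with 5% MTT; absorbance read at 570 nm.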

A549 = assay: MTT anti-tumour cell proliferation in vitro, A549; format: cell-based; conditions: Homo sapiens, A549, 36 h, read-out: Cells IC50 (μM) A549
Method in brief: as §1

CDK2 = CDK2 (Homo sapiens, UniProt P24941); assay: ADP-Glo Kinase Assay, cell-free detection of CDK2 activity; format: biochemical

IC50 (HCT116): 1.1 ± 0.3 µM
IC50 (A549): 3.7 ± 0.4 µM
IC50 (CDK2): 52.7 ± 3.1 nM
SMILES: CNC(=O)c1nn(C)c2c1C(C)(C)Cc1cnc(Nc3ccc(N4CCN(C)CC4)cc3)nc1-2 [Milciclib]
